# Read-outs that look alike come from different tables or passages of the source.
# Experiments:
# [1] = target: T1, TSPO in rat kidney (Rattus norvegicus, UniProt P16257); experiment: [3H]PK11195 displacement binding, rat kidney membranes; conditions: for lipE rat kidney: lipE = pKi – logD
# [2] = target: TSPO in human U87MG cells (Homo sapiens, UniProt P30536); experiment: [3H]PK11195 displacement binding, human U87MG cell membranes; conditions: for lipE human U87MG: lipE = pKi – logD
# [3] = target: T2, human cerebellum TSPO, HAB genotype (Homo sapiens, UniProt P30536); experiment: [3H]PK11195 binding assay, human cerebellum homogenates, HAB genotype; conditions: for lipE HAB: lipE = pKi – logD
# T2 sequence (P30536 whole entry): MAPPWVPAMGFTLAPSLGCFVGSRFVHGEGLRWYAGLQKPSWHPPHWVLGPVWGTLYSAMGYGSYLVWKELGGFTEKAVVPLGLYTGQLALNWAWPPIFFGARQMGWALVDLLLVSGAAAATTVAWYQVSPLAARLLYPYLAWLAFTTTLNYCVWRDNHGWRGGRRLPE
# [4] = target: T3, human cerebellum TSPO, LAB genotype (Homo sapiens, UniProt P30536); experiment: [3H]PK11195 binding assay, human cerebellum homogenates, LAB genotype
# T3 sequence (P30536 2-169): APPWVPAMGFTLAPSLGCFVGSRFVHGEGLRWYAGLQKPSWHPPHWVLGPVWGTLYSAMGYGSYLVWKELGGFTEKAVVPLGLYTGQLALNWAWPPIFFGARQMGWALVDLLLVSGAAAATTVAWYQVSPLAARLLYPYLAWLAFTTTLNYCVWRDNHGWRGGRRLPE
# [5] = tested on: human cerebellum TSPO, LAB genotype; experiment: as above; conditions: human cerebellum genotype sensitivity in vitro
# [6] = Measurement of logD; format: physicochemical; conditions: for logD: n-octanol/sodium phosphate buffer, pH 7.4; for logD7.4: n-octanol / sodium phosphate buffer pH 7.4, RT, n = 6
# Outline: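 Shake-flask partition of each radiolabelled test compound between 1-octanol and sodium phosphate buffer (pH 7.4) at room temperature; logD taken from the distribution coefficient of radioactivity between the two phases.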
# [7] = target: TSPO in the mouse brain (Mus musculus, UniProt P50637); experiment: PET imaging of radioligands in mouse brain, baseline and PK11195 preblock; format: in vivo
# [8] = cited from earlier work
# [9] = target: T2, human cerebellum TSPO, HAB genotype; conditions: cited from earlier work
# [10] = target: T1, TSPO in rat kidney; conditions: cited from earlier work
# [11] = target: T3, human cerebellum TSPO, LAB genotype; conditions: read-out: LAB Ki; cited from earlier work
# [12] = tested on: human cerebellum TSPO, LAB genotype; conditions: cited from earlier work
# [13] = read-out: rat kidney Ki, [3H]PK11195 1 nM, 90 min at 0 °C, n = 3
# [14] = read-out: human U87MG Ki, [3H]PK11195 1 nM, 90 min at 0 °C, n = 3
# [15] = read-out: HAB Ki, human cerebellum, three HAB subjects, 1 h at 37 °C
# [16] = read-out: LAB Ki, human cerebellum, three LAB subjects, 1 h at 37 °C
# [17] = lipE = pKi – logD, data from ref 27
# Chain of TSPO in human U87MG cells (P30536 whole entry): as the sequence (P30536 whole entry) above
Structure (SMILES),Ki [1] [nM],lipE rat kidney [1],Ki [2] [nM],lipE human U87MG [2],Ki [3] [nM],lipE HAB [3],Ki [4] [nM],LAB to HAB Ki ratio [5],logD [6],"Ki [1, 13] [nM]","Ki [2, 14] [nM]","Ki [3, 15] [nM]","Ki [4, 16] [nM]",logD7.4 [6],also measured
"CC[C@@H](C)N(C)C(=O)c1nc(-c2ccc(F)cc2)c2ccccc2n1 [3c, (R)-(N-sec-Butyl)-4-(4-fluorophenyl)-N-methylquinazoline-2-carboxamide]",–,5.12,–,5.14,–,4.81,–,2.91,–,7.41 ± 0.82,7.03 ± 0.66,15.3 ± 10.3,44.5 ± 34.4,3.01 ± 0.02,–
"CC[C@@H](C)N(C)C(=O)c1nc(-c2ccc(C(F)(F)F)cc2)c2ccccc2n1 [3f, (R)-N-(sec-Butyl)-N-methyl-4-(4-(trifluoromethyl)phenyl)-quinazoline-2-carboxamide]",4.39 ± 0.14,4.43,2.42 ± 0.66,4.69,5 ± 3.9,4.37,4 ± 5,0.8,3.93 ± 0.01,–,–,–,–,–,–
"CC[C@@H](C)N(C)C(=O)c1nc(-c2ccccc2C(F)(F)F)c2ccccc2n1 [3d, (R)-N-(sec-Butyl)-N-methyl-4-(2-(trifluoromethyl)phenyl)-quinazoline-2-carboxamide]",3.74 ± 0.1,5.18,3.18 ± 0.17,5.25,6.8 ± 8.1,–,37.1 ± 30.2,5.46,3.25 ± 0.03,–,–,–,–,–,–
CC[C@@H](C)N([11CH3])C(=O)c1nc(-c2ccccc2Cl)c2ccccc2n1 [[^11C]ER176],–,–,–,–,–,–,–,–,–,–,–,–,–,–,"blocking effect of PK11195 on brain uptake ([7]; PK11195 5 mg/kg i.v. preblock, baseline vs preblock, 80–100 min): 72%; peak radioactivity uptake in the brain ([7]; mouse whole brain, baseline, i.v. injection): around 1.0 SUV; estimated brain TSPO occupancy at baseline ([7]; occupancy by carrier, estimated from brain concentration and molar activity): 2.6%"
"CC[C@@H](C)N(C)C(=O)c1nc(-c2ccccc2Cl)c2ccccc2n1 [ER176, (R)-N-(sec-butyl)-4-(2-chlorophenyl)-N-methylquina-zoline-2-carboxamide]",–,–,–,–,–,–,–,–,–,–,–,–,–,–,"logD7.4 [8]: 3.55 ± 0.02; lipE HAB [9, 17]: 5.28; Ki ([9]; read-out: HAB Ki): 1.48 nM; lipE rat kidney [10, 17]: 4.96; Ki ([10]; read-out: rat kidney Ki): 3.1 ± 0.3 nM; Ki [11]: 1.89 nM; LAB to HAB Ki ratio [12]: 1.28"
"CCC(C)N(C)C(=O)c1cc2ccccc2c(-c2ccccc2Cl)n1 (stereo not shown) [PK11195, reference compound]",–,–,–,–,–,–,–,–,–,–,–,–,–,3.97 ± 0.02,–

# More lines, main results first:
Ki [1] [nM],lipE rat kidney [1],Ki [2] [nM],lipE human U87MG [2],Ki [3] [nM],lipE HAB [3],Ki [4] [nM],LAB to HAB Ki ratio [5],logD [6],"Ki [1, 13] [nM]","Ki [2, 14] [nM]","Ki [3, 15] [nM]","Ki [4, 16] [nM]",logD7.4 [6],Structure (SMILES),also measured
1.44 ± 0.21,5.14,1.19 ± 0.17,5.21,18.6 ± 15.7,4.02,36.9 ± 38.5,1.98,3.71 ± 0.03,–,–,–,–,–,"CC[C@@H](C)N(C)C(=O)c1nc(-c2cccc(C(F)(F)F)c2)c2ccccc2n1 [3e, (R)-N-(sec-Butyl)-N-methyl-4-(3-(trifluoromethyl)phenyl)-quinazoline-2-carboxamide]",–
–,5.34,–,5.21,–,5.01,–,2.78,–,4.19 ± 0.35,5.64 ± 0.66,9 ± 9.5,25 ± 11.6,3.04 ± 0.03,"CC[C@@H](C)N(C)C(=O)c1nc(-c2ccccc2F)c2ccccc2n1 [3a, (R)-(N-sec-Butyl)-4-(2-fluorophenyl)-N-methylquinazoline-2-carboxamide]",–
–,5.20,–,5.20,–,4.95,–,2.74,–,5.17 ± 0.63,5.09 ± 0.65,9.1 ± 8.1,24.9 ± 12.7,3.09 ± 0.01,"CC[C@@H](C)N(C)C(=O)c1nc(-c2cccc(F)c2)c2ccccc2n1 [3b, (R)-(N-sec-Butyl)-4-(3-fluorophenyl)-N-methylquinazoline-2-carboxamide]",–
